Test [1] addresses T1, 17-beta-hydroxysteroid dehydrogenase type 3 (Homo sapiens) (UniProt P37058).
T1 sequence (whole entry): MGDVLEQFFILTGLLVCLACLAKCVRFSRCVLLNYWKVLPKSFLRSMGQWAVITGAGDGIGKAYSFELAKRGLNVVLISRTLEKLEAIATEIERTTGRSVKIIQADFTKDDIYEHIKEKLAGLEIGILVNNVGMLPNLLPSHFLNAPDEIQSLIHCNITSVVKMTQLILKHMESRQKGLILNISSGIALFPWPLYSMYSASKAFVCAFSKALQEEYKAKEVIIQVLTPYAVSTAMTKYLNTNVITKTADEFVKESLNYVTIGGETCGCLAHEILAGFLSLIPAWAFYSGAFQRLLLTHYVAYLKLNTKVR
Description: Inhibition of human 17beta-HSD3 expressed in HEK293 cells assessed as enzyme-mediated transformation of [14C]-4-androstene-3,17-dione in to [14C]-testosterone at 0.1 uM. The format is cell-based.

Test [2] addresses T2, Androgen receptor (Rattus norvegicus) (UniProt P15207).
T2 sequence (whole entry): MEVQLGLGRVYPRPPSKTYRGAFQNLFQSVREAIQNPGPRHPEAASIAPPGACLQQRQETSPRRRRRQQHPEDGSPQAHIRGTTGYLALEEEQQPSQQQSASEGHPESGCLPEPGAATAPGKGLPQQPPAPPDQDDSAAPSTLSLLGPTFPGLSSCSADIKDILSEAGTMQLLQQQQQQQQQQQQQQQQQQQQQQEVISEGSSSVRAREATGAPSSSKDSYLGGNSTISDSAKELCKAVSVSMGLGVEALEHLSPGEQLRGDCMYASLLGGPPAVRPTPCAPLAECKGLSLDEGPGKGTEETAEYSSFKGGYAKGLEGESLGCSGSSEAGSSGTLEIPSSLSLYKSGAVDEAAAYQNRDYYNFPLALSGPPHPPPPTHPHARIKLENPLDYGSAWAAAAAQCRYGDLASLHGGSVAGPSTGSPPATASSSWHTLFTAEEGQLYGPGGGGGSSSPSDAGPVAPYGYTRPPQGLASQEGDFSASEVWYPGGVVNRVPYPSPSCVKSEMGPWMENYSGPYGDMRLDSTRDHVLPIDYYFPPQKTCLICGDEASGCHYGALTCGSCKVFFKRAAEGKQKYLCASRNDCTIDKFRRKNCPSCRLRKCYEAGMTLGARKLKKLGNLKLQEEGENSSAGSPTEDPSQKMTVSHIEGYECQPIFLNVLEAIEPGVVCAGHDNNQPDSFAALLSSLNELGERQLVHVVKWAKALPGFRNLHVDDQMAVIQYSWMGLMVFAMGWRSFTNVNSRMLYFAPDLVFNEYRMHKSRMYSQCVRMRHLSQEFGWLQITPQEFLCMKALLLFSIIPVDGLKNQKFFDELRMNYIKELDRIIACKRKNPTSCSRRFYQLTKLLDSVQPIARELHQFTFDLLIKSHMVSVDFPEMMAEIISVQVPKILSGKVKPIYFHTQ
The experiment in a line: Binding affinity to rat ventral prostate androgen receptor at 0.1 uM. The format is tissue-based. The conditions noted are these: Prostate gland.

In test [3] the target is T3, Glucocorticoid receptor (Rattus norvegicus) (UniProt P06536).
T3 sequence (whole entry): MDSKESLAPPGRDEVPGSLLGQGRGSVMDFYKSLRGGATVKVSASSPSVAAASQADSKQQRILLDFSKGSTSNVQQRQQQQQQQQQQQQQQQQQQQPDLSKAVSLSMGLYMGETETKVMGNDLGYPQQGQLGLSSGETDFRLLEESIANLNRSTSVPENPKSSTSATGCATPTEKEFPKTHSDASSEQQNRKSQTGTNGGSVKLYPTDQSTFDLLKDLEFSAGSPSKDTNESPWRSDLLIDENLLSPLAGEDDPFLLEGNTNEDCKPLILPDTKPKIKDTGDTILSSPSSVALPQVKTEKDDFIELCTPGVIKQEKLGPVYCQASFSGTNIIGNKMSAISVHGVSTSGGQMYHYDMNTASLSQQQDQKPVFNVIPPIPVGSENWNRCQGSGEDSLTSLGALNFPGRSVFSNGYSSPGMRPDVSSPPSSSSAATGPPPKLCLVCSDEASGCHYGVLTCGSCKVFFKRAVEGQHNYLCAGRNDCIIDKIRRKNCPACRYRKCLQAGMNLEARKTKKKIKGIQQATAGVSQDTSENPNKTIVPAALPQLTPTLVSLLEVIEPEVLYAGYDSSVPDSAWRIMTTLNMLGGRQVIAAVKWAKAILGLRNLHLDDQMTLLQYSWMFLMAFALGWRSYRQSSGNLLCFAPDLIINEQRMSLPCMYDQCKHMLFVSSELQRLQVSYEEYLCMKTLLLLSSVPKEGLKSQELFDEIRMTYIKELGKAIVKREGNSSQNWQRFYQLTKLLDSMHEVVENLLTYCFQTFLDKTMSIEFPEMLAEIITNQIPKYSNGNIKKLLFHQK
The experiment in a line: Binding affinity to rat liver glucocorticoid receptor at 0.1 uM. The gist of the method:
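Rat liver glucocorticoid receptor competitive binding, reported as % binding. Bound and free steroid are separated by dextran-coated charcoal adsorption instead of protamine sulfate precipitation.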

Test [4] has as its target T4, Estrogen receptor (Rattus norvegicus) (UniProt P06211).
T4 sequence (whole entry): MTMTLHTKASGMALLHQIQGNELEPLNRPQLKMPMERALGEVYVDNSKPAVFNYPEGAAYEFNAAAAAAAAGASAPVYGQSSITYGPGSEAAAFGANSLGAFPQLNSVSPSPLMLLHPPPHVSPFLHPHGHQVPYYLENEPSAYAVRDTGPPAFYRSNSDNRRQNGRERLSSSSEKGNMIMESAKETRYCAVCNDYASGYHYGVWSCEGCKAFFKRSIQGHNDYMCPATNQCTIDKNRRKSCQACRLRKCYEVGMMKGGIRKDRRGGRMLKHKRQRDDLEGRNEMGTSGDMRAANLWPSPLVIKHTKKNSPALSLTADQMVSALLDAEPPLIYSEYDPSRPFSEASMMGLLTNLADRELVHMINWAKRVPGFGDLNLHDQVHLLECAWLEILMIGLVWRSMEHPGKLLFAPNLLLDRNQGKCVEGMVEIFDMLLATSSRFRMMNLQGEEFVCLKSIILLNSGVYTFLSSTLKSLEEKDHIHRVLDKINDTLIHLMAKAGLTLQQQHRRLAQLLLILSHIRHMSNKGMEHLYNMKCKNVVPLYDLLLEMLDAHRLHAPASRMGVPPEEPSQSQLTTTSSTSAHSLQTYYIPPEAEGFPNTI
Description: Binding affinity to rat uterus estrogen receptor at 0.1 uM.

Inhibition and Activity data for two molecules are collected here from ChEMBL document CHEMBL1153852, “Steroidal lactones as inhibitors of 17beta-hydroxysteroid dehydrogenase type 5: chemical synthesis, enzyme inhibitory activity, and assessment of estrogenic and androgenic activities” (Eur J Med Chem, 2009).

On to `CC1(C)CC[C@@]2(CC[C@H]3[C@@H]4CCc5ccccc5[C@H]4CC[C@@]32C)OC1=O`, for which the inhibition in test [1] came to 25%.

On to `CC1(C)CC[C@@]2(CC[C@H]3[C@@H]4CCc5cc(O)ccc5[C@H]4CC[C@@]32C)OC1=O`, for which the Activity worked out at 0% in test [2], 0% in test [3] and 10% in test [4].
